Drawing on ChEMBL document CHEMBL4342467, “Discovery of a Novel Dual-Target Inhibitor of ERK1 and ERK5 That Induces Regulated Cell Death to Overcome Compensatory Mechanism in Specific Tumor Types” (J Med Chem, 2020), this text covers inhibition, Activity and AUC(0-inf) for one molecule.

Series [1] concerns the target Mitogen-activated protein kinase 3 (Homo sapiens) (UniProt P27361). Description: Inhibition of wild-type human full length ERK1 (M1 to P379 residues) expressed in bacterial expression system at 1 uM by Kinomescan method relative to control. A digest of the protocol:
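KINOMEscan binding assays over a 100-kinase panel, with test compound at 1 μM. Results are given as % inhibition.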

In series [2] the target is Mitogen-activated protein kinase 7 (Homo sapiens) (UniProt Q13164). Put plainly: Inhibition of ERK5 in human MKN74 cells harboring siRNA assessed as reduction in ERK5 phosphorylation at 0.5 uM by immunofluorescence assay. The series is classed as cell-based. Put shortly:
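ERK1/2-specific or negative-control siRNA was transfected into MKN-74 cells for the indicated times, followed by compound at 0.5 μM. p-ERK1/2 and p-ERK5 puncta were detected by immunocytochemistry.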

For series [3], the target named is Mitogen-activated protein kinase; ERK1/ERK2 (Homo sapiens) (UniProt P27361+P28482). Put plainly: Inhibition of ERK1/2 in human MKN74 cells assessed as reduction in ERK1/2 phosphorylation at T202/Y204 residue at 0.5 uM measured up to 24 hrs by Western blot analysis. The series is classed as cell-based. Background: In western blotting, separated proteins are transferred to a membrane and probed.

Series [4] in a line: Effect on Ras/Raf/MEK/ERK signaling in human MKN74 cells assessed as change in Ras expression at 0.5 uM measured up to 24 hrs by Western blot analysis. The series is classed as cell-based. A digest of the protocol:
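MKN-74 cells exposed to 0.5 μM for 0, 6, 12 and 24 h. Ras, Raf, p-MEK1/2, MEK1/2, p-JNK, JNK, p-p38 and p38 immunoblotted, with GAPDH as loading control.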

Series [5] relates to MKN-74. Description: Induction of cytoplasmic vacuolization in human MKN74 cells. The series is classed as functional, cell-based.
For series [6], the system named is MKN-74. Put plainly: Induction of autophagy in human MKN74 cells assessed as increase in LC3-2 expression at 0.5 uM measured up to 24 hrs by Western blot analysis. The series is classed as functional, cell-based. Put shortly: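 MKN-74 cells treated with 0.5 μM; LC3 (LC3-II) and p62 levels analyzed by immunoblotting.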
Series [7] can be described thus: AUC (0 to infinity) in Sprague-Dawley rat at 1 mg/kg, iv by LC-MS analysis. The series is classed as ADME, organism-based. Particulars: in vivo. Details: dose 1 mg/kg, route intravenous, time infinity. Put shortly: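 Rats, two groups of 3; single i.v. dose 1 mg/kg or oral dose 10 mg/kg. Plasma concentration-time profiles used to derive T1/2, Tmax, Cmax, AUC0-t, AUC0-∞ and oral bioavailability. Data from triplicate testing, ± standard deviation.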

Activity calls are given as the source filed them. The calls are words filed in the database; no cut-off is given here.

Mitogen-activated protein kinase 7 (Homo sapiens), sequence (Q13164 2-816 limits assumed): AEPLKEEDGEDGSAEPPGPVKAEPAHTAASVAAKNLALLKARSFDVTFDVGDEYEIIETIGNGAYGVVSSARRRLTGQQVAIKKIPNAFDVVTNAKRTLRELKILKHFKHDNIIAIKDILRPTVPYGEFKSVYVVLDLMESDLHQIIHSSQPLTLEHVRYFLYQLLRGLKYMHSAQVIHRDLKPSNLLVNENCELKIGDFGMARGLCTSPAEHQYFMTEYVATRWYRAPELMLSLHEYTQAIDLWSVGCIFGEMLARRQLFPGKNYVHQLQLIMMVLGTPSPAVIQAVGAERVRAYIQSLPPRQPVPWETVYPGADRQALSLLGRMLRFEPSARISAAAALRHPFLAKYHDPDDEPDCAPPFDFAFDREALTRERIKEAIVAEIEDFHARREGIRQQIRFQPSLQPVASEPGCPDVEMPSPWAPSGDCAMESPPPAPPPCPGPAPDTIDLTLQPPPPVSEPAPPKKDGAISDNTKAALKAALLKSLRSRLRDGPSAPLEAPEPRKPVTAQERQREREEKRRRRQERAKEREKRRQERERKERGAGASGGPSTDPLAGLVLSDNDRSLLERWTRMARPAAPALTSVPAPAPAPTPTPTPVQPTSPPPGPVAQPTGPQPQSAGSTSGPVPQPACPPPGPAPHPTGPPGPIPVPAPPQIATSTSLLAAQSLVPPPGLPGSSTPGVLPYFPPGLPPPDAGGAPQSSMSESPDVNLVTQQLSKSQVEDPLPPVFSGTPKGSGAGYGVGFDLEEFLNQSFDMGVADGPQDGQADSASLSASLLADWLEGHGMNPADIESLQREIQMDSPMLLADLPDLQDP
Mitogen-activated protein kinase 3 (Homo sapiens), sequence (P27361 whole entry, the tested form may be a part): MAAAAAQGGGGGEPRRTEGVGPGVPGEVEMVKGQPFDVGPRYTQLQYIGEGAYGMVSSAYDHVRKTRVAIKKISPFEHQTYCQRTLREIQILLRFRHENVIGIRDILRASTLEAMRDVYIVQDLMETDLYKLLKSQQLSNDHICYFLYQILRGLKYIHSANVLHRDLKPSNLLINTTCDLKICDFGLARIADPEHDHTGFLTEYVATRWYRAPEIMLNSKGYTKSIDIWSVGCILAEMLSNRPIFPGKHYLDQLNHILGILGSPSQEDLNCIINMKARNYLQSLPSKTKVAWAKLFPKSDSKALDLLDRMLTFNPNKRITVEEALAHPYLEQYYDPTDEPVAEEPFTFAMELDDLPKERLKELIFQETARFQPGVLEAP
Mitogen-activated protein kinase; ERK1/ERK2 (Homo sapiens), sequence (P27361 whole entry, looked up): as the sequence (P27361 whole entry, the tested form may be a part) above
Mitogen-activated protein kinase; ERK1/ERK2 (Homo sapiens), sequence (P28482 whole entry, looked up): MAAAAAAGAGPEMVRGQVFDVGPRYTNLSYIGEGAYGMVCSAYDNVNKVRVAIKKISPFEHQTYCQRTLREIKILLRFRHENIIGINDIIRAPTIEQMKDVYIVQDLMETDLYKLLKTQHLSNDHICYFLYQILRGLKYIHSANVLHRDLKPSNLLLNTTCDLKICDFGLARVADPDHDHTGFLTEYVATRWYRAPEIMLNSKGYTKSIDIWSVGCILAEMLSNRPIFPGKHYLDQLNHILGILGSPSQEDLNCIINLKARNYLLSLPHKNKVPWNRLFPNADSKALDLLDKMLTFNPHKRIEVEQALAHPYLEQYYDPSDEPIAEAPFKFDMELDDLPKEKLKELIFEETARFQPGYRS

The term inhibition denotes the change of the read-out against control, counted positive when it falls. In general, AUC(0-inf) refers to the area under the concentration-time curve extrapolated to infinity. Read a low AUC(0-inf) as less exposure. As for `NC(=O)c1c(NC(=O)c2ccccc2Cl)sc2c1CCN(C(=S)Nc1ccccc1Cl)C2`, in series [1], the inhibition came to 94%. For the same molecule, the inhibition entry in series [2] and in series [3] was “Active” throughout. In series [4], the outcome was inactive. In addition, the outcome in the series on MKN-74 [5] and in the series on MKN-74 [6] was Active. This molecule displayed an AUC(0-inf) in series [7] of 1840 ng·h/mL.
